Screen size: about 2,500 compounds; about 460 (18%) were called active. Only a sample is shown. A number with no mark means an inactive call.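 The calls were made as follows: active = mean activation above a cutoff of low control average plus 3 SD from the earlier screen (cut at about 12% in these data); inactive = the rest.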
Assay: compound fluorescence interference without thin filaments, confirmation, artefact control for cardiac RTF calcium sensitizer project, biochemical (AID 504382)
Settings: IANBD fluorescence interference counterscreen, buffer, EC20 Ca2+; at 7.2 µM; active compounds read high; scaled: EC20 calcium 0, EC100 calcium 100
How it was run: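 Medium: MOPS buffer, 190 mM, with KCl, MgCl2, EGTA, NTA, DTT, pH 7.20; Dosing: one dose of 7.2 µM, 0.7% DMSO; Probe or stimulus: calcium at EC20 level, 0.472 mM final; Incubation: 15 min, 25 °C; Evaluation: compound fluorescence interference relative to control well signal range; Signal: fluorescence, 480/540 nm.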

Row | SMILES | fluorescence artifact activation
1 | CN(C)c1ccc(/C=N/NC(=O)c2cnc3ccccc3c2)cc1 | 0.02%
2 | S=C(NCCCN1CCOCC1)Nc1ccc(-c2nc3ccccc3[nH]2)cc1 | 0.17%
3 | COc1ccc(-n2nc3c(N4CCC(C(=O)NCc5ccco5)CC4)nnc(C)c3c2C)cc1 | 0.15%
4 | N#CC1(C#N)C(c2ccccc2)OC23CCCCC2C1(C#N)C(=N)O3 (configuration not stated) | 0.04%
5 | Cc1cc(C)c2c(=O)n(-c3ccccc3)[nH]c2n1 | 0.96%
6 | Nc1c(C(=O)C2CC2)sc2nc(-c3cccs3)cc(C(F)(F)F)c12 | 3.83%
7 | COc1cccc2c1C(=O)c1c(O)c3c(c(O)c1C2=O)CC(O)(C(=O)CO)CC3OC1CC(N(C)C)C(O)C(C)O1 (configuration not stated) | 40.5% (active)
8 | C#CCSc1nc2[nH]ncc2c(=O)[nH]1 | 0.09%
9 | COc1ccc(OC)c(C2=C/C(=C/c3ccccn3)C(=O)O2)c1 | 0.07%
10 | C=C(C)c1cccc(C(C)(C)NC(=O)Nc2cccnc2)c1 | 5%
11 | CCOC(=O)/C(C#N)=C/c1ccc(N2CCN(Cc3ccccc3)CC2)cc1 | 82.2% (active)
12 | Cc1cc2nc3c(=O)n(CCc4ccccc4)c(=O)[nH]c3nc2cc1N | 0.7%
13 | O=C1NC(c2cccc([N+](=O)[O-])c2)Oc2ccccc21 (configuration not stated) | -0.04%
14 | O=C(O)c1cccc(-c2ccc(/C=N/Nc3ccc([N+](=O)[O-])cc3)o2)c1 | 1.4%
15 | CC(C(=O)NNS(=O)(=O)c1cccc(C(F)(F)F)c1)n1nnc(N2CCOCC2)n1 (configuration not stated) | 0.4%
16 | COCCN1C(=O)/C(=C/c2ccc(N3CCCC3)cc2)SC1=S | 0.34%
17 | O=C(c1ccccc1)c1ccncc1 | 0.03%
18 | CN1C(=O)c2cccc3c(N(C)C)ccc(c23)C1=O | 70.1% (active)
19 | Cc1nc(Cl)c2c(n1)NC1=C(O2)C(=O)CCC1 | 0.77%
20 | Oc1[nH]c2ccccc2c1N=Nc1ccccc1 | 11.6%
21 | COc1cccc(/C=C/C(=C2\C(=O)N(c3ccccc3)N=C2C)c2ccc(Br)cc2)c1OC | 0.1%
22 | COc1cccc(C2C(C#N)=C(N)Oc3cc(C)oc(=O)c32)c1OC (configuration not stated) | 6.53%
23 | Nc1cccc(N2C(=O)c3cccc4c(N)ccc(c34)C2=O)c1 | 0.16%

Row | SMILES | fluorescence artifact activation
24 | COc1ccc(/C=N/NC(=O)c2cc(OC)c(OC)c(OC)c2)cc1CN1CCc2cc(OC)c(OC)cc2C1C (configuration not stated) | 7.53%
25 | CN1CCc2c(sc3c2C(=O)NC(c2cccs2)N3)C1 (configuration not stated) | 0.27%
26 | O=C(CSCc1ccco1)NC1CCCC1 | 5.75%
27 | CCc1ccc(C2C(C#N)=C(N)SC(N)=C2C#N)s1 | 0.05%
28 | Cc1ccc2nc(/C(C#N)=C\c3ccc(N4CCOCC4)o3)[nH]c2c1 | 16.5% (active)
29 | CN1CCC/C1=C1/C(=O)N(c2ccccc2)N=C1NC(=O)Nc1cccc(Cl)c1 | 0.05%
30 | CCN(CC)S(=O)(=O)c1ccc2[nH]cc(C(=O)NCCN3CCCCCC3)c(=O)c2c1 | 14.6% (active)
31 | N/C(COc1cc(Cl)cc(Cl)c1)=N\O | 21.9% (active)
32 | Cc1ccc(S(=O)(=O)N2CCOCC2)cc1C(=O)N1C(=O)c2cccc(N)c2C1=O | 0.13%
33 | Oc1ccc(-c2c(C3=CCCCC3)sc3ccccc23)cc1 | 28.2% (active)
34 | CCC1C/C(=C\c2cc(OC)c(OC)cc2OC)C(=O)/C(=C/c2cc(OC)c(OC)cc2OC)C1 (configuration not stated) | 5.41%
35 | CSc1nnc(N(CCC#N)CCC#N)s1 | 11.2%
36 | CC1=N/C(=C/c2ccc([N+](=O)[O-])cc2)C(=O)N1c1ccc(Cl)cc1Cl | 0.01%
37 | Cc1cn2c(N)c(C=C3C=C(Cl)C(=O)C(Cl)=C3)c(=O)nc2s1 | 4.46%
38 | CCS(=O)(=O)N1Cc2ccccc2CC1C(=O)Nc1ccc(OC)cc1OC (configuration not stated) | 0.07%
39 | CC(C)(C)NCc1cc(Cl)ccc1OCc1cccs1 | 13.9% (active)
40 | O=C1c2cccc3c(N4CCCCC4)ccc(c23)C(=O)N1c1cccc(O)c1 | 6.35%
41 | CCOc1ccc(NC(=O)C2CC(=O)N=C(N)S2)cc1 (configuration not stated) | 0.11%
42 | O=c1cc(-c2ccccc2)oc2ccc(Br)cc12 | 0.06%
43 | CC(C)(C)c1cc(NC(=O)c2cccc(S(=O)(=O)N3CCOCC3)c2)no1 | 7.6%
44 | C=CCOc1ccc(CNc2ccc3[nH]c(=O)[nH]c3c2)cc1OCC | 5.69%
45 | O=C(NC1CCCCC1)c1cccc2c1C(=O)c1ccc(N3CCCC3)cc1S2(=O)=O | 23.8% (active)
46 | O=C(CC1C(=O)N(c2ccc(Cl)cc2)C(=S)N1CCc1ccncc1)Nc1ccc(F)cc1 (configuration not stated) | -0.02%

Row | SMILES | fluorescence artifact activation
47 | Nc1c(S(=O)(=O)c2ccccc2)c2nc3ccccc3nc2n1/N=C/c1ccco1 | -0.02%
48 | CCOC(=O)Cn1c(=NC(=O)c2cc(-c3cccs3)nc3ccccc23)sc2cc(S(N)(=O)=O)ccc21 | -0.11%
49 | CCN1CCN(C2=CC3=CC(=C(C#N)C#N)CCC3CC2)CC1 (configuration not stated) | 0.47%
50 | CCOc1ccc(NC(=S)c2ccncc2)cc1 | 0.07%
51 | O=C(NCc1ccco1)C1Cc2ccccc2CN1C(=O)c1ccco1 (configuration not stated) | 1040% (active)
52 | CN(C)S(=O)(=O)c1ccc2c(c1)/C(=C/c1cc3c([nH]1)CCCC3)C(=O)N2 | 3.96%
53 | COc1ccc(C(=O)N/N=C/c2sc3ccccc3c2O)cc1 | 1.31%
54 | CN(CC(=O)NCc1ccc(Cl)cc1)S(=O)(=O)c1cccc2cccnc12 | 0.14%
55 | N#Cc1ccccc1NC(=O)CNc1ccc(Cl)c(C(F)(F)F)c1 | 1.46%
56 | COc1ccccc1Nc1ncc(C(=O)N2CCC(C(N)=O)CC2)c2ccccc12 | -0.02%
57 | CSc1nnc(-c2ccc(S(=O)(=O)N3CCCC3)cc2)n1C | 0.02%
58 | CC1(C)CC2CC(C)(CN2C(=S)Nc2ccccc2F)C1 (configuration not stated) | 0.69%
59 | CC(=O)Nc1ccccc1C(=O)C(=O)Nc1ccc(F)c(Cl)c1 | 0.02%
60 | COc1ccc(-c2cc(C3CC3)nc(SCC(=O)c3cccs3)c2C#N)cc1 | 0.1%
61 | O=C(c1cn(-c2ccccc2)nc1-c1ccc(Br)cc1)N1CCOCC1 | 0.32%
62 | CCOc1ccc(C(=O)NC2CCN(C(=O)Nc3ccccc3OC)CC2)cc1 | -0.03%
63 | Cc1ccccc1-n1c(SCc2c(C)noc2C)nnc1-c1cccnc1 | 0.05%
64 | CC(=O)N1CCN(S(=O)(=O)c2cccc(C(=O)NNC(=O)c3ccc(Br)cc3)c2)CC1 | 0.4%
65 | N#C/C(=C\c1ccc(Sc2ccc(Cl)cc2)o1)c1nc2ccccc2[nH]1 | -0.03%
66 | CCOc1ccccc1N1CCN(CC(=O)N(CC(C)C)c2c(N)n(CC(C)C)c(=O)[nH]c2=O)CC1 | 13.8% (active)
67 | CC1CCCCN1C(=O)Cn1nnc(-c2cccnc2)n1 (configuration not stated) | 1.03%
68 | CCc1ccccc1NC(=O)COc1ccc2c(=O)c(Oc3cc(C)ccc3C)coc2c1 | 664% (active)
69 | COC(=O)c1ccc(CS(=O)(=O)c2ccc(F)cc2)o1 | 0.08%

Row | SMILES | fluorescence artifact activation
70 | O=c1oc2c3c4c(cc2c(C(F)(F)F)c1CCN1CCOCC1)CCCN4CCC3 | -0.03%
71 | O=C(c1ccco1)N1CCN(c2ncnc3c(-c4ccc(Cl)cc4)nsc23)CC1 | 43.5% (active)
72 | CCN(CC)c1ccc2cc(S(=O)(=O)c3ccc(Cl)cc3)c(=O)oc2c1 | 156% (active)
73 | O=C(O)c1cccc2c1-c1c(cccc1[N+](=O)[O-])C2 | 706% (active)
74 | Nc1nc(SCc2cccc(Br)c2)n[nH]1 | 0.03%
75 | CN1/C(=C\C=C2/SC(=S)NC2=O)C(C)(C)c2ccccc21 | 0.11%
76 | COc1ccc(OC)c(C2C3CN(C(C)C)CC=C3C(C#N)=C(N)C2(C#N)C#N)c1 (configuration not stated) | 1.64%
77 | COc1ccc(Nc2cc(C)nc3ccc(OC)cc23)cc1 | 0.01%
78 | CCc1ccc2c(COC(=O)CNS(=O)(=O)c3ccc(NC(C)=O)cc3)cc(=O)oc2c1 | 2.6%
79 | CCOC(=O)/C(=C/C1=CC(=C/N(C)C)/C(=O)O1)C(C)=O | 22.1% (active)
80 | COCCn1c(=O)c2ccccc2c2ccccc2c1=O | 17.2% (active)
81 | CC(O)Cc1cn([C@@H](CCCCN)C(=O)N2CCNCC2)nn1 (some centres not stated) | 0.06%
82 | CCN1CCN(Cc2c(O)ccc3c2O/C(=C\C=C\c2ccccc2OC)C3=O)CC1 | 1.64%
83 | O=C1CCC(=O)N(O)CCCCCNC(=O)CCC(=O)N(O)CCCCNC(=O)CCC(=O)N(O)CCCCCN1 | -0.06%
84 | N#Cc1c(N)oc(-c2ccccc2)c1-c1ccccc1 | 4.93%
85 | Cc1cc(C)n2nc(SCC(=O)N(C)Cc3ccccc3)nc2n1 | -0.05%
86 | CCN(CC)c1ccc(NC(=S)Nc2ccc(F)cc2)cc1 | 0.1%
87 | Fc1ccc(CNC(=S)NCc2ccc(F)cc2)cc1 | 12.3% (active)
88 | O=C(CN1C(=O)c2ccccc2C1=O)N1CCN=C1c1ccccc1 | 19.8% (active)
89 | COc1cccc2c1C(=O)c1c(O)c3c(c(O)c1C2=O)C[C@@](O)(C(=O)CO)C[C@@H]3O[C@H]1C[C@H](N)[C@H](O)[C@H](C)O1 | -0.07%
90 | COc1ccc(CN2CNc3c(c(=O)n(C)c(=O)n3C)C2)cc1 | 6.35%
91 | O=C(NCc1ccco1)c1cc(-c2cccc(Cl)c2)on1 | 0.3%
92 | CC(=O)OCC[N+](C)(C)C | 13.6% (active)

Source: PubChem BioAssay AID504382 (The Scripps Research Institute Molecular Screening Center, 2011)
